Assay outcomes as filed in PubChem.
The list is not random: actives were taken first. Their share in the collection is about 3.5%.
RGS4 block – RGS4 inhibitors, primary screen, cell-based, HEK293 M3R inducible RGS4, calcium flux. Regulator of G-protein signaling 4 (Homo sapiens), P49798. Fluo-4 calcium flux; stronger effect = higher value; triggered by carbachol at its EC20. B-score at 10 µM. 310,000 tested, 0.45% active;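 active means B-score, a plate-corrected calcium signal, over three deviations above library mean, with baseline fluorescence within five deviations of library mean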;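 further: RGS4 expression induced by doxycycline in cells with stable M3 receptor; B-score is computed from the integrated fluorescence ratio over baseline after carbachol; higher B-score means a larger calcium signal and so more RGS4 inhibition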
Target sequence (P49798 whole entry, looked up): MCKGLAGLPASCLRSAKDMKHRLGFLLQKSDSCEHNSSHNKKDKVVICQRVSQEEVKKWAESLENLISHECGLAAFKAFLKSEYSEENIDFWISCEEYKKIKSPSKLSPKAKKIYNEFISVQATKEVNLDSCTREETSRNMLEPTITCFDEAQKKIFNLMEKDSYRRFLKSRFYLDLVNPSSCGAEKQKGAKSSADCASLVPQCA
MrgX1 agonist – agonists of human MrgX1 receptor, primary screen, HEK293 cells, Fluo-4 calcium flux; Mas-related G-protein coupled receptor member X1 (Homo sapiens), Q96LB2; Fluo-4 calcium fluorescence, agonist mode; stronger effect = higher value; B-score at 10 µM; 310,000 tested, 0.44% active; AID 588627, 2011;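 active means calcium response B-score plate-corrected fluorescence ratio at least 3 library SD, with starting fluorescence B-score inside 5 SD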
Target sequence (Q96LB2 whole entry, looked up): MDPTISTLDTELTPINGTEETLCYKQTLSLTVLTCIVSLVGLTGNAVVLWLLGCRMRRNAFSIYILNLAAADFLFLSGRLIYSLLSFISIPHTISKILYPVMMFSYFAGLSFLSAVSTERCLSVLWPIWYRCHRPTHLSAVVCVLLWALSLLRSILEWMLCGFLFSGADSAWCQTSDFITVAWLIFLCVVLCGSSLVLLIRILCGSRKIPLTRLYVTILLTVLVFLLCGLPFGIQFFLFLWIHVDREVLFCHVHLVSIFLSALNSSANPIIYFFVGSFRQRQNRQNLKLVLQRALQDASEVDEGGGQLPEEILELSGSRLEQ
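Assay system: stable human MrgX1 HEK293 cell line. Quantity: 15,000 cells per well. Schedule: cells plated overnight, dye loaded 0.5 h 37 °C, 0.5 h room temperature. Detection: Fluo-4 NW calcium-flux fluorescence, kinetic read. Read-out basis: peak-minus-minimum fluorescence over baseline, converted to B scores. Control set: positive and negative control wells on each plate.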
MrgX1 PAM – positive allosteric modulators of MrgX1, primary screen, HEK293 cells, Fluo-4 calcium flux; Mas-related G-protein coupled receptor member X1 (Homo sapiens), Q96LB2; FDSS; stronger effect = higher value; B-score at 10 µM; 310,000 tested, 0.63% active; AID 588675, 2011;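 active means plate-corrected calcium response at least 3 library SD above typical, normal starting fluorescence, not activating the receptor alone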;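 further: compound read alongside a low EC10 to EC30 dose of BAM8-22 agonist; peak minus trough fluorescence over baseline measured at the second addition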
MrgX1 antag – antagonists of human MrgX1 receptor, primary screen, HEK293 cells, Fluo-4 calcium flux; Mas-related G-protein coupled receptor member X1 (Homo sapiens), Q96LB2; BAM8-22 antagonism; stronger effect = lower value; B-score at 10 µM; 310,000 tested, 1.3% active;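 active means calcium-response B-score plate-corrected more than 3 library SD below zero, starting fluorescence within 5 deviations, no agonist response on first addition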;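 further: peak minus trough fluorescence over baseline after final BAM8-22 challenge near maximal dose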
RGS4 pot – RGS4 potentiators or activators, primary screen, cell-based, HEK293 M3R inducible RGS4, calcium flux; carbachol calcium flux Fluo4; stronger effect = lower value; B-score at 10 µM; 310,000 tested, 0.92% active;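 active means B-score of the integrated calcium signal more than 4 SD below the library mean, with starting fluorescence not abnormally high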;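 further: negative B-score means reduced calcium response which marks RGS4 activation or potentiation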
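Detection: kinetic calcium fluorescence imaging with Fluo4-AM dye, 2 µM / Material: HEK293 cells with stable M3R and inducible RGS4 / Schedule: recording 10 s baseline at 1 Hz, 100 s post-agonist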
MrgX1 PAM conf – MrgX1 positive allosteric modulators, duplicate retest, confirmation, HEK293 cells, Fluo-4 calcium flux; shares compounds with MrgX1 PAM; Fluo-4 calcium fluorescence, FDSS; activation (ratio percentage), % at 10 µM; 1,200 tested, 13% active;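 active means ratio at least 3 SD above the weak peptide control, stable starting fluorescence, no direct agonism earlier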;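 further: compound followed by low BAM8-22 agonist challenge near EC20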
HEK293 Ca flux – nonspecific calcium signal in parental HEK293, confirmation, counter-screen for MrgX1 antagonist project, parental HEK293 cells, Fluo-4 calcium flux. shares compounds with MrgX1 antag. fluorescence ratio F(max-min)/F0 at 10 µM. AID 624111, 2012. 4,000 tested, 2% active. Fluo-4 calcium fluorescence, FDSS;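 active means duplicate-averaged calcium fluorescence ratio at least three times the standard deviation of buffer wells, a nonspecific response in parental cells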
HEK293 Ca counter – calcium response in parental HEK293 cells, primary screen, counter-screen for MrgX1 allosteric activator project, cell-based, Fluo-4 calcium flux, duplicate; 4,000 tested, 0.4% active; AID 624114, 2012; shares compounds with MrgX1 antag; Fluo-4 fluorescence ratio; stronger effect = higher value; fluorescence ratio F(max-min)/F0 at 10 µM;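 active means calcium fluorescence ratio, averaged over duplicates, at least 3 SD of the buffer-well ratio, meaning a nonspecific response in receptor-free cells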;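 further: untransfected parental HEK293 lacking MrgX1 used as counterscreen for MrgX1 allosteric activators; fluorescence change taken during the second addition on a kinetic imager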
HEK293 Ca cntr2 – calcium response in parental HEK293 cells, primary screen, counter-screen for MrgX1 agonist project, cell-based, Fluo-4 calcium flux, duplicate, agonist mode | shares compounds with MrgX1 antag | Fluo-4 calcium fluorescence (FDSS); stronger effect = higher value | fluorescence ratio F(max-min)/F0 at 10 µM | 4,000 tested, 8.7% active | AID 624115, 2012;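 active means calcium fluorescence ratio at least three times the spread of buffer wells, meaning a non-specific response in parental cells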
The depositor's hits bear a star; i = inactive; . = no result shown.

SMILES	RGS4 block	MrgX1 agonist	MrgX1 PAM	MrgX1 antag	RGS4 pot	MrgX1 PAM conf	HEK293 Ca flux	HEK293 Ca counter	HEK293 Ca cntr2
CN1CCN(c2ccc(Cl)cc2NC(=O)C2COc3ccccc3O2)CC1 (stereo unspecified)	i	i	6.53*	i	i	i	i	i	i
O=S(=O)(Nc1ccc(O)c2ccccc12)c1ccc(F)cc1	i	i	i	i	i	.	.	.	.
CCOC(=O)c1c(NC(=O)COC(=O)c2ccc(O)cc2)sc(C(=O)NC)c1C	i	i	i	i	i	.	.	.	.
O=C(NC12CC3CC(CC(C3)C1)C2)c1cc(F)c(F)c(F)c1F	i	i	6.57*	i	i	i	i	i	i
Cc1cccc(CN2CCC(N3CC(C)OC(C)C3)CC2)c1 (stereo unspecified)	i	i	i	i	i	.	.	.	.
O=C(c1ccc(F)cc1)n1c(NCc2ccccc2)n[nH]c1=S	i	i	7.35*	i	i	i	i	i	i
O=C(NCc1ccc2c(c1)OCO2)NC12CC3CC(CC(C3)C1)C2	i	i	i	i	i	.	.	.	.
COc1ccc(CC(=O)OCC(=O)Nc2ccc3c(c2)OCO3)cc1	i	i	10*	i	i	i	i	i	i
COCCCNc1oc(COc2ccc(Cl)cc2Cl)nc1C#N	i	i	i	i	i	.	.	.	.
c1ccc(-c2csc(-c3cccnc3)n2)cc1	i	i	14.1*	i	i	i	i	i	i
O=C(Nc1ccccc1N1CCN(C(=O)c2ccccc2)CC1)c1ccc(Cl)cc1	i	i	i	i	i	.	.	.	.
O=S(=O)(Nc1ccc(Cl)cn1)c1cccs1	i	i	i	i	i	.	.	.	.
COc1ccc(C(=O)c2ccc(N(C)C)cc2)c(OC)c1	i	i	8.72*	i	i	i	i	i	i
COc1ccc(OC)c(C2C(C(=O)c3ccc(C)o3)=C(O)C(=O)N2c2cc(C)on2)c1 (stereo unspecified)	i	i	i	i	i	.	.	.	.
COc1cccc(-n2c(C)cc(/C=C3/C(=N)N4C(=NC3=O)SN=C4S(C)(=O)=O)c2C)c1	i	i	32.4*	i	i	2.0%*	i	i	i
COc1ccc(/C=N/NC(=O)CN(C)C(=O)OCc2ccccc2)cc1OC	i	i	i	i	i	.	.	.	.
O=C(CC(=O)c1ccccc1)Nc1ccccn1	i	i	i	i	i	.	.	.	.
COc1ccc(S(=O)(=O)N/N=C(/C)c2ccncc2)cc1OC	i	i	i	i	i	.	.	.	.
CCCNC(=O)/C(=C/c1cn(S(=O)(=O)N(C)C)c2ccccc12)NC(=O)c1ccc(OC)cc1	i	i	35.8*	i	i	15.1%*	i	i	i
COc1cccc(/C=N/n2c(SC)nnc2-c2ccccc2)c1O	i	i	20.5*	i	i	154.0%*	i	i	i
CN(c1ccc(C(=O)Nc2ccc(Cl)cn2)cc1)S(=O)(=O)c1ccccc1	i	i	9.73*	i	i	i	i	i	i
COc1ccc(C(O)c2nccc3cc(OC)c(OC)cc23)cc1OC (stereo unspecified)	i	i	9.46*	i	i	i	i	i	i
CC(=O)N(CCC1(c2ccc(C)cc2)CCOC(C(C)C)C1)Cc1ccco1 (stereo unspecified)	i	i	10.1*	i	i	i	i	i	i
C=CCNC(=O)c1ccccc1NC(=O)C1CCN(S(=O)(=O)c2ccc(SC)cc2)CC1	i	i	i	i	i	.	.	.	.
O=C(O)CN(CCc1ccccc1)S(=O)(=O)c1ccccc1	i	i	i	i	i	.	.	.	.
SMILES	RGS4 block	MrgX1 agonist	MrgX1 PAM	MrgX1 antag	RGS4 pot	MrgX1 PAM conf	HEK293 Ca flux	HEK293 Ca counter	HEK293 Ca cntr2
COc1cccc(C(=O)/C=C/Nc2ccc(S(=O)(=O)Nc3cc(OC)nc(OC)n3)cc2)c1	i	i	20.5*	i	i	i	i	i	i
COc1ccc(OC)c(Nc2c3ccccc3nc3ccccc23)c1	i	i	i	i	i	.	.	.	.
Cc1ccc2[nH]c(C(=O)N3CCCCC3)cc2c1	i	i	17*	i	i	i	i	i	i
Cc1ccccc1N1C(=O)C2C3CCC(O3)C2C1=O (stereo unspecified)	i	i	18.7*	i	i	i	i	i	i
Cc1ccc(NC(=S)NCC2CCN(C(C)c3ccccc3)C2)cc1 (stereo unspecified)	i	i	22*	i	i	i	i	i	i
O=C(Nc1nccs1)c1csc2c1CCCC2	i	i	12.4*	i	i	i	i	i	i
CC(/C=N/n1c(-c2cccnc2)n[nH]c1=S)=C\c1ccco1	i	i	i	i	i	.	.	.	.
CC1CN(c2nc3ccccc3cc2-c2ccccc2)CC(C)O1 (stereo unspecified)	i	i	17*	i	i	i	i	i	i
COc1ccc(CC(=O)Nc2cccc(-c3nnc(-c4ccco4)o3)c2)cc1	i	i	i	i	i	.	.	.	.
C=CCSc1nc2ccccc2c(=O)n1C1CCOC(C)(C)C1 (stereo unspecified)	i	i	11.4*	i	i	i	i	i	i
CCOc1ccc2nc(SCC(=O)NCc3ccccc3OC)[nH]c2c1	i	i	15.3*	i	i	i	i	i	i
CCN1C=C(Cc2ccccc2C)C2=C(C1)C(c1ccccc1C)C(C#N)=C(N)O2 (stereo unspecified)	i	i	18.1*	i	i	i	i	i	i
